This is an account of results in publication PMC2826548 (Journal of structural biology, 2009).

Where two headings read alike, the source gives them in different places.

Data set [1] concerns the target T1, K2Pg (Homo sapiens, UniProt P00747, C188G/E240D/L256Y).
T1 sequence (P00747 184-262 C188G/E240D/L256Y): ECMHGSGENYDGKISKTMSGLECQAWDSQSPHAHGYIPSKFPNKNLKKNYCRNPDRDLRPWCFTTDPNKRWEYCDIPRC
As to the kind of experiment: SPR binding of VEK-30 variants to immobilized K2Pg. Put shortly:
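Recombinant peptide analytes (GB1-fusion, thrombin-cleaved, GS N-terminal remnant) were run at 25 °C. K2Pg at 100 μg/ml in 0.1 M NaOAc pH 4.0 was amine-coupled (NHS/EDC, ethanolamine block). A K2Pg-free reference cell was subtracted. KD = kd/ka.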
(SPR reads the build-up and loss of mass on a sensor chip optically.)

Data set [2] can be described thus: CD α-helix content of VEK-30 peptides in absence of K2Pg. Format: physicochemical. The conditions noted are these: 222 nm, 30 μM peptide, 100 mM sodium phosphate, pH 7.4, room temperature. Put shortly:
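Recombinant peptides (His6-GB1 fusion expressed in E. coli BL21(DE3), thrombin-cleaved, GS N-terminal remnant; variants by site-directed mutagenesis; integrity checked by MALDI-TOF). Spectra recorded 200–250 nm in a 1 mm quartz cell without K2Pg. Concentration set by A280. Helix fraction derived from mean residue ellipticity at 222 nm as f_α = (−[θ]222 − 2340)/30,300.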

The nature of data set [3]: Sedimentation equilibrium analytical ultracentrifugation. Format: physicochemical. The following applies: sedimentation equilibrium (and NMR correlation time).
Data set [4] deals with T1, K2Pg. The following applies: variant kringle vs K2Pg parent; ref [5]; cited from earlier work.
Data set [5] deals with other isolated Pg kringle domains. The following applies: cited from earlier work.
The target of data set [6] is Human K2Pg(C4G/E56D/L72Y), isolated kringle 2 domain of human plasminogen (human).
Data set [7] has the same target. Description: AUC.
The target is the same in data set [8]. Description: SPR.

One may read the koff as the first-order rate constant of dissociation. One may read the kon as the second-order rate constant of association. Regarding “H-GSVEKLTADAELQRLKNERHEEAELERLKSEY-OH [VEK-30]”, at K2Pg [1] (pH 7.4, read-out: koff (dissociation rate constant)), the koff turned out to be 0.0293 s⁻¹. Also, the kon at K2Pg [1] (pH 7.4, read-out: kon (association rate constant)) worked out at 454000 M⁻¹ s⁻¹. For the same substance, the “Apo-helicity (% α-helix in absence of K2Pg)” value in data set [2] is given as 34%. The “association state in solution” value in data set [3] is “monomeric form”. The “affinity enhancement of K2Pg(C4G/E56D/L72Y) compared with K2Pg parent” value at K2Pg [4] is “approximately 15 fold”. The “specificity of binding to Pg for the kringle 2 domain” value in data set [5] (background statement in Introduction, no reference printed in that sentence) is reported as “highly specific”. The “affinity for the other isolated Pg kringle domains” value in data set [5] (ref [5],[33]) is on record as “no measurable affinity”.

What is called Kd is the constant that tells how readily two partners part at equilibrium. A lower Kd goes with higher affinity. In turn, “VEK-30, 30-amino acid residue internal peptide from the streptococcal M-like plasminogen binding protein PAM” registered a Kd in data set [6] of 40 nM. This substance registered a stoichiometry N (VEK-30 per K2Pg) in data set [7] of 1. Further, in data set [8], the Kd came out at 65 nM, the koff was 0.0293 s⁻¹, the kon came to 454000 M⁻¹ s⁻¹ and the stoichiometry N (VEK-30 per K2Pg) is 1.

In data set [8], VEK-30[D7A/E9A] (peptide) showed a Kd of 371 nM, a koff of 0.0967 s⁻¹ and a kon of 261000 M⁻¹ s⁻¹.

In the case of VEK-30[D7A] (peptide), in data set [8], the Kd was 446 nM, the koff was 0.0561 s⁻¹ and the kon came out at 126000 M⁻¹ s⁻¹.

In data set [8], VEK-30[D7N/E9Q] (peptide) displayed a Kd of 1710 nM, a koff of 0.086 s⁻¹ and a kon of 50400 M⁻¹ s⁻¹.

Turning to VEK-30[D7N] (peptide), in data set [8], the Kd amounted to 1940 nM, the koff turned out to be 0.0704 s⁻¹ and the kon worked out at 36200 M⁻¹ s⁻¹.
